This is a sample that favours compounds with a hit; in the whole collection about 2.3% have one here.
TROY signal inh – blocks TROY-dependent signaling in reporter cells; Q293 LMP1-TROYcd NF-kB luciferase reporter, 4 h; inhibition, % at 10 µM; 360,000 compounds, 0.98% hits; AID 1347056;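 active means compounds whose plate-normalised and pattern-corrected inhibition of the luciferase reporter signal at the single screening dose is 50% or more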
TWEAK Fn14 block – TWEAK-Fn14 signaling inhibition. TWEAK-stimulated Fn14 reporter cells, luciferase luminescence, 8 h. inhibition, % at 10 µM. 360,000 compounds, 2% hits. AID 1159606; in the data active means inhibition above about 50%
EWS-Fli inh – blocks EWS/Fli oncoprotein-driven transcription; AID 651661; A673 NR0B1-luciferase reporter, viability-normalised; 350,000 compounds, 0.67% hits; inhibition, % at 12.6 µM;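 active means mean inhibition of at least 50% after viability correction, with every replicate also passing that limit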;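 further: firefly luciferase signal divided by Alamar Blue viability fluorescence both relative to DMSO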
Xi reactivation – activators of X-chromosome reactivation in mouse fibroblasts. XiGFP mouse fibroblasts, % GFP-positive cells imaging, 3 d; cells co-treated with 5-aza-dC sensitizer; scaled so ellipticine positive control = 100%. activation, % at 7.58 µM. 360,000 compounds, 0.055% hits;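 active means mean normalized replicate activation at least 10% and every replicate at or above 10%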
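System: SV40-immortalized XiGFP fibroblast cells, line 68-5-11 / Incubation: 3-day compound exposure, then 15 min fixation at room temperature / Compound: single concentration per compound, delivered by pin transfer / Buffer or medium: DMEM plus 5-aza-dC sensitizer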
FN deposition inh – fibronectin deposition inhibition | AH1F fibroblasts, Alexa488-fibronectin deposition fluorescence, overnight | inhibition, % at 12.6 µM | 350,000 compounds, 0.086% hits | AID 743247;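 active means mean inhibition across replicates of 30% or more, regardless of how many single replicates reach that level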
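Test system: AH1F fibroblast monolayer depositing Alexa488-labelled fibronectin into matrix. Input: 10000 cells per well. Technique: fluorescence, ex 485 nm, em 525 nm. Buffer or medium: DMEM plus 2% serum, read in PBS. Timing: 1 h cell adhesion before compound, then overnight fibronectin incubation. Compound: single dose, pinned. Read-out basis: inhibition from reduced deposited-fibronectin fluorescence.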
LGR2 antag – blocks bursicon-induced cAMP signaling via Drosophila LGR2 | inhibition, % at 9.99 µM | AID 720647 | HEK293 LGR2, CRE-luciferase, bursicon-stimulated, 4 h | 380,000 compounds, 0.35% hits;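 active means drop in luminescence signal, shown as inhibition above about 50% in the replicate tests, limit read from the data, passing the limit was not always enough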;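 further: agonist challenge used bursicon conditioned medium at about half maximal strength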
Each line names hits and unclear results; the compound was inactive in the other large screens; ! = not active in a repeat.

Cc1cc(C)n(-c2ccc(C(=O)Nc3nc4ccccc4s3)cc2)n1	none (no result: EWS-Fli inh, Xi reactivation, FN deposition inh, LGR2 antag)
COc1ccc2c3c(n(C)c2c1)[C@H](CO)N(C(=O)c1cnccn1)CC31CN(C(=O)c2ccncc2)C1	none (no result: TROY signal inh, TWEAK Fn14 block, FN deposition inh)
C/C=C/c1cnc2c(c1)C(=O)N([C@@H](C)CO)C[C@@H](C)[C@H](CN(C)C(=O)c1ccc3c(c1)OCO3)O2	none (no result: TROY signal inh, TWEAK Fn14 block)
Cc1cc(O)c(C2=Nc3ccccc3SC(c3ccc(Cl)cc3)C2)c(=O)o1 (stereo unspecified)	TROY signal inh 75, TWEAK Fn14 block 77 (no result: EWS-Fli inh)
C[C@H](CO)N1C[C@H](C)[C@@H](CN(C)CC2CC2)Oc2c(NC(=O)CCCCCC(=O)Nc3ccccc3N)cccc2C1=O	none (no result: TROY signal inh, TWEAK Fn14 block, EWS-Fli inh, FN deposition inh)
COc1ccc2c3c([nH]c2c1)[C@H](CO)N(C(=O)C1CCCC1)CC31CN(Cc2cccc(F)c2)C1	none (no result: TROY signal inh, TWEAK Fn14 block, FN deposition inh)
Cc1ccnc(NC(=O)c2cccc(S(=O)(=O)N3CCN(c4ccccc4)CC3)c2)c1	TWEAK Fn14 block 72, LGR2 antag inconclusive
O=C(Oc1cccc(C(=S)N2CCOCC2)c1)c1ccccc1	TWEAK Fn14 block 82 (no result: EWS-Fli inh)
CCN1CCN(c2ccc(S(=O)(=O)N3CCCCC3)cc2NC(=O)/C=C/c2ccc(F)cc2)CC1	none
CSc1ccc(/C=N/NC(=O)c2sccc2C)cc1	TWEAK Fn14 block 55 (no result: LGR2 antag)
Cc1ccc(-c2cc(C(=O)N/N=C/c3c(C)nn(-c4ccccc4)c3C)n[nH]2)s1	TWEAK Fn14 block 51
CN(C)C(=O)C[C@H]1CC[C@@H]2[C@H](COC[C@H](O)CN2Cc2nccs2)O1	none (no result: TROY signal inh, TWEAK Fn14 block)
CNS(=O)(=O)c1cccc(C(=O)OCC(=O)c2cc(C)n(CC3CCCO3)c2C)c1 (stereo unspecified)	none
CCCCNC(=O)C1(C)CCN1C(=O)c1cc(-c2cccs2)oc1C (stereo unspecified)	TWEAK Fn14 block 78, LGR2 antag inconclusive (no result: FN deposition inh)
CN(Cc1ccccc1)CC1CC(c2ccccc2)OC(c2ccc(NC(=O)CCCCCCC(=O)O)cc2)O1 (stereo unspecified)	none (no result: TROY signal inh, TWEAK Fn14 block, Xi reactivation, FN deposition inh, LGR2 antag)
COc1cc(/C=C/C(=O)OCC(=O)NC(C)c2ccccc2)cc(OC)c1OC (stereo unspecified)	TWEAK Fn14 block 57 (no result: FN deposition inh)
O=C(Cn1ncc(Cl)c(Cl)c1=O)c1ccc2c(c1)OCCO2	TWEAK Fn14 block 101, LGR2 antag inconclusive
C[C@@H]1CN([C@@H](C)CO)C(=O)c2cc(/C=C/c3ccccc3)cnc2O[C@@H]1CN(C)C(=O)Nc1ccc(C(F)(F)F)cc1	EWS-Fli inh 52 (no result: TROY signal inh, TWEAK Fn14 block)
C[C@H]1CN([C@@H](C)CO)C(=O)Cc2cc(NC(=O)CCN3CCOCC3)ccc2O[C@H]1CN(C)Cc1ccc(C(F)(F)F)cc1	EWS-Fli inh 60 (no result: TROY signal inh, TWEAK Fn14 block, FN deposition inh)
CCc1ccc(Nc2n[n+](-c3ccccc3)c(-c3ccc(OCc4ccccc4)cc3)s2)cc1	TWEAK Fn14 block 83
Cc1ccc(C)c(-n2c3nc(=O)[nH]c(=O)c-3cc3cc([N+](=O)[O-])ccc32)c1	EWS-Fli inh 70
O=C(OCc1nc2scc(-c3ccccc3)c2c(=O)[nH]1)c1cc([N+](=O)[O-])ccc1Cl	TWEAK Fn14 block 63
C[C@H](CO)N1C[C@H](C)[C@@H](CN(C)C(=O)Nc2ccc(C(F)(F)F)cc2)Oc2c(NC(=O)Nc3ccccc3)cccc2C1=O	EWS-Fli inh 64!
C[C@@H]1CCCCO[C@@H](CN(C)Cc2ccc(C(F)(F)F)cc2)[C@H](C)CN([C@@H](C)CO)C(=O)c2cc(NS(=O)(=O)c3ccc(F)cc3)ccc2O1	EWS-Fli inh 71 (no result: TROY signal inh, TWEAK Fn14 block)
c1ccc(-c2nc3ccccc3[nH]2)cc1	none
COc1ccccc1S(=O)(=O)N1[C@@H]2CNC[C@H]1[C@H]2c1ccc(-c2ccccc2C)cc1	none (no result: TROY signal inh, TWEAK Fn14 block, EWS-Fli inh)
CCN(CC)CCN(C(=O)c1ccc2c(c1)CCCC2)c1nc2ccc(C)cc2s1	none (no result: EWS-Fli inh)
O=C(Nc1nccs1)c1cc2c(s1)CCCCC2	TROY signal inh 78, TWEAK Fn14 block 100 (no result: EWS-Fli inh, Xi reactivation, FN deposition inh, LGR2 antag)
O=C(NCCc1ccc(Cl)cc1)c1ccc(S(=O)(=O)N2CCCC2)cc1	none
COCCn1c(C)cc(C(=O)COC(=O)c2ccc(-n3nc(C)cc3C)cc2)c1C	none (no result: EWS-Fli inh, Xi reactivation, LGR2 antag)
Cc1cc(/C=c2\sc3nc4ccccc4n3c2=O)c(C)n1-c1ccc(C(=O)O)cc1	none
O=C(/C=C/c1ccc(Cl)cc1)c1ccc([N+](=O)[O-])o1	TWEAK Fn14 block 88, Xi reactivation inconclusive
COc1ccc(OC)c2sc(NNC(=O)COc3ccccc3)nc12	none

Compound activity: PubChem BioAssay, several laboratories
